Results of several laboratories.
Lines come from different studies, so protocols differ.

SMILES | host | medium | route | dose | notes | half-life [h]
CCn1c(=O)c(-c2cc(NC(=O)Nc3ccccc3)c(F)cc2Br)cc2cnc(NC)cc21 | beagle dog | plasma | oral | 5 mg/kg | single dose | 6.96
COc1cc2c3c(n(CCCN4CCOCC4)c(=O)c2cc1OC)-c1cc2c(cc1C3=O)OCO2 | female beagle dog | plasma | intravenous | 100 mg/m² | infusion | 14
O=C(NCCN1CCCC1)c1cc(-c2ccc(CN3CCOCC3)cc2)nc2ccc(F)cc12 | male beagle dog | blood | intravenous | 1 mg/kg |  | 13
CC[C@@H]1CN(C(=O)NCC(F)(F)F)C[C@@H]1c1cnc2cnc3[nH]ccc3n12 | beagle dog | plasma | oral | 1 mg/kg | single dose | 11.6
Cc1nnc2sc(C(=O)NCc3ccc(-c4cccnc4F)cc3)c(N)c2c1C | dog | plasma | intravenous |  |  | 1
Oc1c(-n2ccnn2)cnn1-c1cc(N2CCOCC2)ncn1 | female dog | plasma | intravenous | 3 mg/kg |  | 2.7
Cc1cnc(N2CC3(CCOCC3)C2)c(C(=O)Nc2ccc(C(=O)N3CCc4cc(C(=O)Nc5c(C)cccc5F)sc4-c4ccccc43)cc2)c1 | dog | plasma | intravenous | 0.1 mg/kg | single dose | 2.4
C=CC(=O)Nc1cc(Nc2nccc(Nc3cc(Cl)c(F)cc3C(C)(C)O)n2)c(OC)cc1N1CC[C@@H](N(C)C)C1 | beagle dog | plasma | intravenous | 1 mg/kg |  | 13.9
